Test results published in ChEMBL document CHEMBL1153989, “Synthesis and antiviral activities of novel acylhydrazone derivatives targeting HIV-1 capsid protein” (Bioorg Med Chem Lett, 2009).

How the values were obtained:
[1] = Therapeutic index, TC50 for human CEM174 cells to EC50 for SIV-induced syncytium; type: cell-based; settings: read-out: TI
Summary of the method: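 Index calculated as TC₅₀ (MTT, uninfected CEM174, 5 days) divided by EC₅₀ (inhibition of SIV syncytium formation in CEM174 cells infected with 100 TCID₅₀ per well, 5 days, microscopic scoring).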

[2] = tested on: Simian immunodeficiency virus; experiment: Antiviral activity against SIV-induced syncytium in human CEM174 cells assessed as inhibition of virus-induced cytopathogenicity after 5 days; type: functional, organism-based; settings: CEM174, 120 h
Summary of the method: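 CEM174 cells at 1 × 10⁵ cells/mL, infected with 100 TCID₅₀ SIV per well, with serial compound dilutions; 5 days at 37 °C, 5% CO₂, humidified. Syncytium (giant cell) formation scored by microscope. EC₅₀ is the concentration giving 50% protection against SIV cytopathogenicity. Indinavir at 1 × 10⁻⁶ mol/L served as positive control.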

[3] = Cytotoxicity against uninfected human CEM174 cells after 5 days by MTT assay; type: cell-based; settings: read-out: TC50
Summary of the method: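 Uninfected CEM174 cells under the antiviral assay conditions (5 days, 37 °C, 5% CO₂, humidified) with compound dilutions. Proliferation read by MTT reduction. TC₅₀ is the concentration inhibiting proliferation by 50%.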

[4] = molecular target: Structural capsid protein (Human immunodeficiency virus 1) (UniProt Q76129); experiment: Binding affinity to HIV1 capsid protein assessed as decrease in assembly rate by turbidity-based ultraviolet spectrophotometry (RVb= 59.2+/-0.3 milliOD/min)
Structural capsid protein (Human immunodeficiency virus 1), sequence (Q76129 as listed by the source): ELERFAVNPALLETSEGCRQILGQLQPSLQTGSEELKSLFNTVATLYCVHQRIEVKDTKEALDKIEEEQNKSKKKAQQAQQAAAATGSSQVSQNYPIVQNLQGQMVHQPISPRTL

[5] = molecular target: Structural capsid protein (Human immunodeficiency virus 1) (UniProt Q76129); experiment: Binding affinity to HIV1 capsid protein assessed as assembly rate at 40 uM by turbidity-based ultraviolet spectrophotometry
[6] = molecular target: Structural capsid protein (Human immunodeficiency virus 1) (UniProt Q76129); experiment: Binding affinity to HIV1 capsid protein assessed as assembly rate at 10 uM by turbidity-based ultraviolet spectrophotometry
[7] = molecular target: Structural capsid protein (Human immunodeficiency virus 1) (UniProt Q76129); experiment: Binding affinity to HIV1 capsid protein assessed as assembly rate at 20 uM by turbidity-based ultraviolet spectrophotometry

Row | EC50 [2] [µM] | SMILES | selectivity ratio [1] | CC50 at 120 h [3] [µM] | Activity (milli optical density/minute) [4] | Activity (milli optical density/minute) [5] | Activity (milli optical density/minute) [6] | Activity (milli optical density/minute) [7]
1 | 0.3 | C/C(=N\NC(=O)[C@H](Cc1ccccc1)NS(=O)(=O)c1ccc(C)cc1)c1ccccc1 | 70.7 | 21.2 |  |  |  | 
2 | 0.27 | Cc1ccc(S(=O)(=O)N[C@@H](Cc2ccccc2)C(=O)NN=C(c2ccccc2)c2ccccc2)cc1 | > 365 | > 100 |  |  |  | 
3 | 2.46 | Cc1ccc(S(=O)(=O)N[C@@H](Cc2ccccc2)C(=O)N/N=C/c2ccco2)cc1 | 40.6 | 99.8 |  |  |  | 
4 | 2.8 | Cc1ccc(S(=O)(=O)N[C@@H](Cc2ccccc2)C(=O)N/N=C/c2ccc(Cl)cc2)cc1 | 3.4 | 9.4 |  |  |  | 
5 | 15.3 | O=C(N/N=C/c1ccccc1)[C@H](Cc1ccccc1)NS(=O)(=O)c1ccc(Br)cc1 | > 6.5 | > 100 |  |  |  | 
6 | 0.65 | CC(=O)Nc1ccc(S(=O)(=O)N/N=C/c2ccccc2)cc1 | 61.5 | 40 |  |  |  | 
7 | 1.32 | CC(=O)Nc1ccc(S(=O)(=O)N[C@@H](CO)C(=O)N/N=C/c2ccccc2)cc1 | > 75.8 | > 100 |  |  |  | 
8 | 3 | O=C(N[C@@H](Cc1ccccc1)C(=O)N/N=C/c1ccccc1)c1ccc([N+](=O)[O-])cc1 | 6.2 | 18.7 |  |  |  | 
9 | 5.49 | Cc1ccc(S(=O)(=O)N[C@@H](Cc2ccccc2)C(=O)N/N=C/c2ccc(Br)cc2)cc1 | 15 | 82.5 |  |  |  | 
10 | 0.36 | Cc1ccc(S(=O)(=O)N/N=C/c2ccccc2)cc1 | 88.1 | 31.7 |  |  |  | 
11 | 0.4 | C/C(=N\NC(=O)[C@H](Cc1ccccc1)NS(=O)(=O)c1ccc(C)cc1)c1cccc2ccccc12 | 123 | 49.1 |  |  |  | 
12 | 0.89 | Cc1ccc(S(=O)(=O)N[C@@H](Cc2ccccc2)C(=O)NN=C2CCCCC2)cc1 | 87.6 | 78.3 |  |  |  | 
13 | 36 | O=C(N/N=C/c1ccccc1)[C@H](CO)NS(=O)(=O)c1ccc(Br)cc1 | 2.2 | 80.2 |  |  |  | 
14 | 4.45 | Cc1ccc(S(=O)(=O)N[C@@H](Cc2ccccc2)C(=O)N/N=C/c2ccccc2F)cc1 | > 22.5 | > 100 |  |  |  | 

The remaining lines, values behind:

Row | SMILES | EC50 [2] [µM] | selectivity ratio [1] | CC50 at 120 h [3] [µM] | Activity (milli optical density/minute) [4] | Activity (milli optical density/minute) [5] | Activity (milli optical density/minute) [6] | Activity (milli optical density/minute) [7]
15 | Cc1ccc(S(=O)(=O)N[C@@H](Cc2ccccc2)C(=O)N/N=C/c2ccccc2)cc1 | 0.4 | 125 | 50 | 18.9 |  |  | 
16 | Cc1ccc(/C=N/NC(=O)[C@H](Cc2ccccc2)NS(=O)(=O)c2ccc(C)cc2)cc1 | 9.93 | > 10.1 | > 100 | 46 |  |  | 
17 | CC(=O)Nc1ccc(S(=O)(=O)NCC(=O)N/N=C/c2ccccc2)cc1 | 15.1 | > 6.6 | > 100 |  |  |  | 
18 | COc1ccc(C(=O)N/N=C/c2ccccc2)cc1 | 31.1 | > 3.22 | > 100 |  |  |  | 
19 | O=S(=O)(N/N=C/c1ccccc1)c1ccc(Br)cc1 | 0.95 | > 105 | > 100 |  |  |  | 
20 | COc1ccc(C(=O)N[C@@H](Cc2ccccc2)C(=O)N/N=C/c2ccccc2)cc1 | 0.2 | > 500 | > 100 | 22.6 |  |  | 
21 | O=C(CNC(=O)c1ccc([N+](=O)[O-])cc1)N/N=C/c1ccccc1 | 1.03 | > 97.1 | > 100 |  |  |  | 
22 | O=[N+]([O-])c1ccc(S(=O)(=O)N2CCC(c3ccccc3)=N2)cc1 | 0.52 | > 192 | > 100 |  |  |  | 
23 | O=C(N[C@@H](CO)C(=O)N/N=C/c1ccccc1)c1ccc([N+](=O)[O-])cc1 | 2 | > 50 | > 100 |  |  |  | 
24 | COc1ccc(C(=O)N[C@@H](CO)C(=O)N/N=C/c2ccccc2)cc1 | 0.6 | 76 | 45.6 | 21.7 |  |  | 
25 | COc1cc(/C=N/NC(=O)[C@H](Cc2ccccc2)NS(=O)(=O)c2ccc(C)cc2)ccc1O | 0.21 | > 476 | > 100 | 10.6 | 7.7 | 14 | 10.9
26 | Cc1ccc(NC(=O)NCCSCc2ccc(CN(C)C)o2)cc1Cl |  |  |  | 33.4 |  |  | 
27 | O=C(N/N=C/c1ccccc1)c1ccc([N+](=O)[O-])cc1 | 5.59 | 5.3 | 29.6 |  |  |  | 
28 | Cc1ccc(S(=O)(=O)NCC(=O)N/N=C/c2ccccc2)cc1 | 1.5 | 55.7 | 83.5 | 23.1 |  |  | 
29 | Cc1ccc(S(=O)(=O)N[C@@H](CO)C(=O)N/N=C/c2ccccc2)cc1 | 1.63 | 3.2 | 5.19 | 24.4 |  |  | 
30 | CC(=O)Nc1ccc(S(=O)(=O)N[C@@H](Cc2ccccc2)C(=O)N/N=C/c2ccccc2)cc1 | 0.47 | > 213 | > 100 | 20.8 |  |  | 
31 | Cc1ccc(S(=O)(=O)N[C@@H](Cc2ccccc2)C(=O)N/N=C/c2ccc3c(c2)OCO3)cc1 | 0.17 | > 588 | > 100 | 7.9 | 2.5 | 13.2 | 7.4
32 | O=S(=O)(c1ccc(Br)cc1)N1CCC(c2ccccc2)=N1 | 0.1 | 382 | 38.2 | 17.3 |  |  | 
33 | COc1ccc(C(=O)NCC(=O)N/N=C/c2ccccc2)cc1 | 2 | 31.9 | 63.8 | 43.5 |  |  | 
34 | Cc1ccc(S(=O)(=O)N[C@@H](Cc2ccccc2)C(=O)N/N=C/c2ccc([N+](=O)[O-])cc2)cc1 | 6.64 | 1.5 | 9.8 | 31.9 |  |  | 
35 | O=C(CNS(=O)(=O)c1ccc(Br)cc1)N/N=C/c1ccccc1 | 0.33 | 284 | 92.8 | 22.5 |  |  | 
